The values below come from the M2OR odorant receptor database.

The test concerns the target T1, OR2W3 (Homo sapiens) (UniProt Q7Z3T1).
T1 sequence (whole entry): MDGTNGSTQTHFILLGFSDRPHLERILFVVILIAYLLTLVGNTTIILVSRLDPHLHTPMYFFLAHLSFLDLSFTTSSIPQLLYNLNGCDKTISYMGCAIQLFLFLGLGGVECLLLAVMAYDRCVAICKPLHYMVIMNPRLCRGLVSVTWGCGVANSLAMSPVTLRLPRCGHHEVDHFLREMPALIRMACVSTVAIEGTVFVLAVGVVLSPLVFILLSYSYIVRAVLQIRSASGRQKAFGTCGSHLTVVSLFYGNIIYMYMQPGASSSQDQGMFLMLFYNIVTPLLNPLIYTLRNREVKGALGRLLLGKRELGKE
The following applies: stereoisomer not certain. An outline of the steps: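 Assay methods differ from source to source, frequently being transient luciferase assays in mammalian cell lines. For each receptor–molecule pair, the label responsive (active) applies when the original authors judged the measured signal statistically different from baseline, and non-responsive (inactive) applies otherwise.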
Consider `CCCCCCCCCCCCCCC(=O)O`, for which the “odorant receptor agonist call” value was “inactive”.

`CC1=CCC2CC1C2(C)C` (stereo unspecified): the “odorant receptor agonist call” value is “inactive”.

As for `COc1ccc2[nH]cc(CCNC(C)=O)c2c1`, the “odorant receptor agonist call” value is “inactive”.

Turning to `CCCCCCCCCCCC(=O)O`, the “odorant receptor agonist call” value was “inactive”.

As for `CCCCCCCCCCCCCCCCCC(=O)[O-].[H+]`, the “odorant receptor agonist call” value was “inactive”.

For `CCCCCCCCCCCC(=O)OCC`, the “odorant receptor agonist call” value is “inactive”.

`CCC(O)CC`: the “odorant receptor agonist call” value was “inactive”.

As to `CCCCCCCCCCCCCCCCCC(=O)OCC`, the “odorant receptor agonist call” value is “inactive”.

As for `CC(C)=CCCC(C)=CCCC(C)=CCO`, the “odorant receptor agonist call” value was “inactive”.

For `CCCCCCCCCCCCCCCCCC(=O)OC`, the “odorant receptor agonist call” value was “inactive”.

On to `CCCCCCCCCC(=O)OCC`, for which the “odorant receptor agonist call” value was “inactive”.

For the molecule `CCCCCCCCCCCCCC(=O)OCC`, the “odorant receptor agonist call” value was “inactive”.

Take `CCCCCCCC(=O)OCC`: the “odorant receptor agonist call” value was “inactive”.

With `CCCCCCCCCCCCCCCC(=O)[O-].[H+]`, the “odorant receptor agonist call” value was “inactive”.

On to `CCCCC(=O)C(C)=O`, for which the “odorant receptor agonist call” value is “inactive”.

For the molecule `CCCO`, the “odorant receptor agonist call” value was “inactive”.

As to `CCCC(=O)CC`, the “odorant receptor agonist call” value is “inactive”.

Turning to `CCCCOCC(C)O` (stereo unspecified), the “odorant receptor agonist call” value was “inactive”.

In the case of `CC(=O)O`, the “odorant receptor agonist call” value is “inactive”.

On to `Cc1cccc(C)c1C`, for which the “odorant receptor agonist call” value was “inactive”.

For `CCCCCCCCCCCCCC(=O)OC`, the “odorant receptor agonist call” value was “inactive”.

Turning to `CCCCCCCCCCCCCC(=O)O`, the “odorant receptor agonist call” value was “inactive”.

As for `Cc1cnc(C)cn1`, the “odorant receptor agonist call” value is “inactive”.

Turning to `CCC(C)CO` (stereo unspecified), the “odorant receptor agonist call” value is “inactive”.

On to `CCCCCCCCCCCC(=O)OC`, for which the “odorant receptor agonist call” value is “inactive”.

On to `CCCCCCCCCCCCCCCC(=O)OCC`, for which the “odorant receptor agonist call” value is “inactive”.

For `CC(C)=CCCC(C)=CCO`, the “odorant receptor agonist call” value is “inactive”.

As for `C=C1CCC2CC1C2(C)C` (stereo unspecified), the “odorant receptor agonist call” value was “inactive”.

As to `CCCCCCCCCC(=O)OC`, the “odorant receptor agonist call” value was “inactive”.

For `O=c1ccc2ccccc2o1`, the “odorant receptor agonist call” value was “inactive”.

In the case of `CCCCCCCC(=O)OC`, the “odorant receptor agonist call” value is “inactive”.

`CCCCCCCCO`: the “odorant receptor agonist call” value was “inactive”.

`CCCCCCCCCCCCO`: the “odorant receptor agonist call” value was “inactive”.

For `Cc1ccc(C(C)C)cc1`, the “odorant receptor agonist call” value is “inactive”.

With `CC(O)C(=O)[O-].[H+]` (stereo unspecified), the “odorant receptor agonist call” value is “inactive”.

Regarding `CCCCCCCCCCCCCCCC(=O)OC`, the “odorant receptor agonist call” value was “inactive”.
